Experiment [1] in a line: (§1) Allosteric modulation of rat GABAA alpha1beta2gamma2S receptor expressed in Xenopus laevis oocytes assessed as potentiation of EC3 to 10 GABA-induced chloride ion current at holding potential -70 mV by two-microelectrode voltage clamp assay. The format is cell-based. The gist of the method:
(§2)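 Stage V–VI Xenopus laevis oocytes were injected with 50 nL of rat α1, β2 and γ2S cRNA mixed 1:1:10 (about 300–3000 pg/nL per subunit), stored at 18 °C in ND96, and recorded on days 1–5. Two-electrode clamp was at −70 mV in pH 7.4 HEPES bath. Compound was applied by fast perfusion with GABA EC3–10, in 1% DMSO final. Enhancement = I(GABA+Comp)/IGABA − 1.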

Experiment [2] is filed under the species Rattus norvegicus. Described as §1. The format is cell-based. The gist of the method:
as §2

A short description of experiment [3]: Modulation of GABAA alpha5beta2gamma2S receptor (unknown origin) expressed in Xenopus laevis oocytes assessed as potentiation of EC3 to 10 GABA-induced chloride ion current at holding potential -70 mV by two-microelectrode voltage clamp assay. Particulars: Homo sapiens. The class given is cell-based.
A short description of experiment [4]: Potency index, ratio of compound activity for modulation of rat GABAA alpha1beta2gamma2S receptor assessed as EC3 to 10 GABA-induced chloride ion current to clotiazepam activity for modulation of GABAA alpha1beta2gamma2S receptor (unknown origin) assessed as potentiation of EC5 to 10 GABA-induced chloride ion current.
The target of experiment [5] is GABA A receptor alpha-3/beta-2/gamma-2 (Homo sapiens) (UniProt P47870+P18507+P34903). Briefly: Modulation of GABAA alpha3beta2gamma2S receptor (unknown origin) expressed in Xenopus laevis oocytes assessed as potentiation of EC3 to 10 GABA-induced chloride ion current at holding potential -70 mV at 1 to 300 uM by two-microelectrode voltage clamp assay relative to GABA-treated control. The class given is cell-based.

The species entered for experiment [6] is Rattus norvegicus. Briefly: Allosteric modulation of rat GABAA alpha1beta2gamma2S receptor expressed in Xenopus laevis oocytes assessed as potentiation of EC3 to 10 GABA-induced chloride ion current at holding potential -70 mV at 1 to 300 uM by two-microelectrode voltage clamp assay relative to GABA-treated control. The format is cell-based. The gist of the method: as §2

The species named for experiment [7] is Homo sapiens. Briefly: Modulation of GABAA alpha4beta2gamma2S receptor (unknown origin) expressed in Xenopus laevis oocytes assessed as potentiation of EC3 to 10 GABA-induced chloride ion current at holding potential -70 mV at 1 to 300 uM by two-microelectrode voltage clamp assay relative to GABA-treated control. The format is cell-based.
For experiment [8], the target named is T1, GABA-A receptor; alpha-1/beta-3/gamma-2 (Homo sapiens, UniProt P14867+P18507+P28472).
T1 sequence (P14867 whole entry): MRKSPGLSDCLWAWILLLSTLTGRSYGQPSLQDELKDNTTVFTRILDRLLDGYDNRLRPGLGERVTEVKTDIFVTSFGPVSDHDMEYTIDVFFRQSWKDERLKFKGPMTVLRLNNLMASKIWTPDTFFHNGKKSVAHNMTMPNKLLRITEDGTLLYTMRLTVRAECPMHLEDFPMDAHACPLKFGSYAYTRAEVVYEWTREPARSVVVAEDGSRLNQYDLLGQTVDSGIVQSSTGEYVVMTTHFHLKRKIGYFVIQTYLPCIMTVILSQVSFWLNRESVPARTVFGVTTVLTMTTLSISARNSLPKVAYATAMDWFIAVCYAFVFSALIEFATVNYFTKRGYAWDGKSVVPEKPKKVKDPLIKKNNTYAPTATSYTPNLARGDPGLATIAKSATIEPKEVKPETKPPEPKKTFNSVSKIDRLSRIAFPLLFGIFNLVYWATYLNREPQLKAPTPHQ
T1 sequence (P18507 whole entry): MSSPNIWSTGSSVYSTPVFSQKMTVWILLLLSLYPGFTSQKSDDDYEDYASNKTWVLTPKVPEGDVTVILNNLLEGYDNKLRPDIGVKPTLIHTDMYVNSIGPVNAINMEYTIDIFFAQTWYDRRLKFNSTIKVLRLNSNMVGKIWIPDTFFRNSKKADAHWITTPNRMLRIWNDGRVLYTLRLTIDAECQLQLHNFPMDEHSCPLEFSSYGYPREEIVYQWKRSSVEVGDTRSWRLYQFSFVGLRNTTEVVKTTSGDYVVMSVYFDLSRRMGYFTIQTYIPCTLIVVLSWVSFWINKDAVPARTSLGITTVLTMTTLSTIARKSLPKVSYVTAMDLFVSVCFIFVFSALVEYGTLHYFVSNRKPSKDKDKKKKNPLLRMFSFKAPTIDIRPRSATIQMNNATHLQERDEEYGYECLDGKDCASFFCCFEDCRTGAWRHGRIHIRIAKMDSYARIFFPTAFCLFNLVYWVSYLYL
T1 sequence (P28472 whole entry): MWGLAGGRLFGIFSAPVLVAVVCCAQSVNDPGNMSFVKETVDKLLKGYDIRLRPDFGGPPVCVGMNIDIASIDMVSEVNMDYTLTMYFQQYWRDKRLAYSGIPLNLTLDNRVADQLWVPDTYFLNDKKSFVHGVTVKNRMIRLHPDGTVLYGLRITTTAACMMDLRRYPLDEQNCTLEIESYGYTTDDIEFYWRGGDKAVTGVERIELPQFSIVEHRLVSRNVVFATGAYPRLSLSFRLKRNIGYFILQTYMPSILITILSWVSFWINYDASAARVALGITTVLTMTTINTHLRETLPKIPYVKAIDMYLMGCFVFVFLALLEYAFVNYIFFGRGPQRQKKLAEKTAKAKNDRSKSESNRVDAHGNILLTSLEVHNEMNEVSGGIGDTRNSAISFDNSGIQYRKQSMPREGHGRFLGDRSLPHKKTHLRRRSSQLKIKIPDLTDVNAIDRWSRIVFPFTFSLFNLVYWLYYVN
Briefly: Modulation of GABAA alpha1beta3gamma2S receptor (unknown origin) expressed in Xenopus laevis oocytes assessed as potentiation of EC3 to 10 GABA-induced chloride ion current at holding potential -70 mV by two-microelectrode voltage clamp assay. The class given is cell-based.

The species entered for experiment [9] is Rattus norvegicus. Briefly: Agonist activity rat GABAA alpha1beta2gamma2S receptor expressed in Xenopus laevis oocytes assessed as potentiation of GABA-induced chloride ion current at holding potential -70 mV at <100 uM compound treated prior to GABA challenge by two-microelectrode voltage clamp assay. The class given is cell-based.
For experiment [10], the species on record is Rattus norvegicus. As to the kind of experiment: Allosteric modulation of rat GABAA alpha1beta2gamma2S receptor expressed in Xenopus laevis oocytes assessed as potentiation of GABA-induced chloride ion current at holding potential -70 mV at 100 uM by two-microelectrode voltage clamp assay relative to GABA-treated control. The format is cell-based. The gist of the method:
as §2

The species named for experiment [11] is Homo sapiens. As to the kind of experiment: Modulation of GABAA alpha5beta2gamma2S receptor (unknown origin) expressed in Xenopus laevis oocytes assessed as potentiation of EC3 to 10 GABA-induced chloride ion current at holding potential -70 mV at 1 to 300 uM by two-microelectrode voltage clamp assay relative to GABA-treated control. The class given is cell-based.

Experiment [12] is described as follows: Potency index, ratio of compound activity for modulation of rat GABAA alpha1beta2gamma2S receptor assessed as EC3 to 10 GABA-induced chloride ion current to midazolam activity for modulation of GABAA alpha1beta2gamma2S receptor (unknown origin) assessed as potentiation of EC5 to 10 GABA-induced chloride ion current.

The source made the active and inactive calls. The calls are words filed in the database; no cut-off is given here.

The term EC50 denotes the midpoint of the concentration-response curve. Regarding `COc1cc(O)cc(CCc2cccc(O)c2)c1` [BATATASIN III], the EC50 in experiment [1] came out at 52.5 µM; in experiment [3] it was 46.7 µM; in experiment [8], 67.2 µM. The Activity result in experiment [2] is “Dose-dependent effect”; in experiment [10] it was 628%. The Ratio in experiment [4] and in [12] was 4 in each case. Besides, the Imax in experiment [5] amounted to 1690%; in experiment [6] it was 1510%; in experiment [7], 1590%; in [11] it was 1380%. For the same compound, in [9], the result was inactive.

The record behind these values is ChEMBL document CHEMBL3112517, “Identification of dihydrostilbenes in Pholidota chinensis as a new scaffold for GABAA receptor modulators” (Bioorg Med Chem, 2014).
